From ChEMBL document CHEMBL1240350, “In vitro activity of CEM-101 against Streptococcus pneumoniae and Streptococcus pyogenes with defined macrolide resistance mechanisms” (Antimicrob Agents Chemother, 2010)
Values after ≈ are worked out from the molar mass of the structure shown.

Tests used:
Streptococcus pneumoniae [1] = test: Antibacterial activity against macrolide-resistant Streptococcus pneumoniae 3665 harboring mef(A) gene after 50 passages following overnight incubation by agar dilution method; assay type: functional
Streptococcus pyogenes [2] = test: Antibacterial activity against macrolide-resistant Streptococcus pyogenes 2094 harboring erm(A) gene after 34 passages following overnight incubation by agar dilution method
Streptococcus pyogenes [3] = test: Antibacterial activity against macrolide-resistant Streptococcus pyogenes harboring mef(A) gene after overnight incubation by agar dilution method; assay type: functional
In short: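 Agar dilution MICs on Mueller-Hinton agar with 5% sheep blood. Inoculum 10^4 CFU/spot, incubated overnight at 35°C in ambient air. Clinical S. pneumoniae or group A streptococcal isolates; resistance genotypes (erm(B), erm(A), mef(A)/mef(E)) were assigned by PCR. S. pneumoniae ATCC 49619 served as QC strain in each run. Range, MIC50 and MIC90 reported per phenotype group.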

Streptococcus pneumoniae [4] = test: Antibacterial activity against macrolide-resistant Streptococcus pneumoniae 3009 harboring mutation in 23S rRNA after 50 passages following overnight incubation by agar dilution method; assay type: functional
Streptococcus pyogenes [5] = test: Antibacterial activity against Streptococcus pyogenes harboring erm(A) gene after overnight incubation by agar dilution method; assay type: functional
In short: (§1)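 Clinical isolates collected 1998–2008, with macrolide-resistance genes confirmed by PCR. MICs by agar dilution on Mueller-Hinton agar with 5% sheep blood. Inoculum 10^4 CFU/spot, incubated overnight at 35°C in ambient air. S. pneumoniae ATCC 49619 was the quality-control strain in every run.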

Streptococcus pyogenes [6] = test: Antibacterial activity against macrolide-resistant Streptococcus pyogenes 2094 harboring erm(A) gene after 22 passages and 10 compound-free subculturing by retest method
Streptococcus pneumoniae [7] = test: Antibacterial activity against Streptococcus pneumoniae harboring erm(A) gene after overnight incubation by agar dilution method; assay type: functional; in short: as §1
Streptococcus pneumoniae [8] = test: Antibacterial activity against quinolone-susceptible Streptococcus pneumoniae after overnight incubation by agar dilution method; assay type: functional
In short: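 Agar dilution on Mueller-Hinton agar supplemented with 5% sheep blood. Inoculum 10^4 CFU/spot, incubated overnight at 35°C in ambient air. Test strains were clinical pneumococcal isolates. S. pneumoniae ATCC 49619 was included as the quality control strain in each run. MIC range, MIC50 and MIC90 were reported for each susceptibility category.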

Streptococcus pneumoniae [9] = test: Antibacterial activity against macrolide-resistant Streptococcus pneumoniae 1076 harboring erm(B) and mef(A) gene after overnight incubation by agar dilution method; assay type: functional
Streptococcus pneumoniae [10] = test: Antibacterial activity against macrolide-resistant Streptococcus pneumoniae 1635 harboring erm(A) gene after 14 passages following overnight incubation by agar dilution method; assay type: functional
Streptococcus pneumoniae [11] = test: Antibacterial activity against macrolide-susceptible Streptococcus pneumoniae 7127 harboring S20N mutation in L4 ribosomal protein and A105V mutation in L22 ribosomal protein after 43 passages and 10 compound-free subculturing by retest method; assay type: functional
Streptococcus pneumoniae [12] = test: Antibacterial activity against macrolide-susceptible Streptococcus pneumoniae 1077 after 49 passages and 10 compound-free subculturing by retest method; assay type: functional
Streptococcus pyogenes [13] = test: Antibacterial activity against macrolide-resistant Streptococcus pyogenes 237 harboring mutation in L4 ribosomal protein after 43 passages following overnight incubation by agar dilution method
Streptococcus pyogenes [14] = test: Antibacterial activity against macrolide-resistant Streptococcus pyogenes 2011 harboring mef(A) gene after 35 passages following overnight incubation by agar dilution method
Streptococcus pneumoniae [15] = test: Antibacterial activity against macrolide-resistant Streptococcus pneumoniae 3665 harboring mef(A) gene after 14 passages following overnight incubation by agar dilution method; assay type: functional
[16] = Half life in human at 400 to 500 mg; conditions: in vivo
Streptococcus pneumoniae [17] = test: Antibacterial activity against macrolide-resistant Streptococcus pneumoniae 1635 harboring erm(A) gene after 14 passages and 10 compound-free subculturing by retest method; assay type: functional
In short: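 Multistep selection by daily serial passage in subinhibitory drug concentrations. Medium was cation-adjusted Mueller-Hinton broth plus 5% lysed horse blood. Each day the next inoculum came from the tube 1–2 dilutions below the MIC whose turbidity matched the growth control, for up to 50 days. Clone MICs by CLSI macrodilution; identity to the parent confirmed by SmaI PFGE.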

Streptococcus pneumoniae [18] = test: Antibacterial activity against macrolide-susceptible Streptococcus pneumoniae 1077 after 43 passages following overnight incubation by agar dilution method; assay type: functional
Streptococcus pneumoniae [19] = test: Antibacterial activity against macrolide-resistant Streptococcus pneumoniae 1076 harboring erm(B) and mef(A) gene after 18 passages following overnight incubation by agar dilution method; assay type: functional
Streptococcus pneumoniae [20] = test: Antibacterial activity against macrolide-resistant Streptococcus pneumoniae 24 harboring erm(B) gene after 14 passages following overnight incubation by agar dilution method; assay type: functional
Streptococcus pyogenes [21] = test: Antibacterial activity against macrolide-resistant Streptococcus pyogenes 2094 harboring erm(A) gene after 43 passages following overnight incubation by agar dilution method
[22] = Tmax in human at 400 to 500 mg; conditions: in vivo
Streptococcus pneumoniae [23] = test: Antibacterial activity against macrolide-susceptible Streptococcus pneumoniae 7127 harboring S20N mutation in L4 ribosomal protein and A105V mutation in L22 ribosomal protein after 15 passages following overnight incubation by agar dilution method; assay type: functional
Streptococcus pneumoniae [24] = test: Antibacterial activity against macrolide-susceptible Streptococcus pneumoniae 1077 after 50 passages following overnight incubation by agar dilution method; assay type: functional
Streptococcus pneumoniae [25] = test: Antibacterial activity against macrolide-resistant Streptococcus pneumoniae 3009 harboring mutation in 23S rRNA after 25 passages following overnight incubation by agar dilution method; assay type: functional
Streptococcus pyogenes [26] = test: Antibacterial activity against macrolide-resistant Streptococcus pyogenes 2094 harboring erm(A) gene after 6 passages following overnight incubation by agar dilution method
Streptococcus pneumoniae [27] = test: Antibacterial activity against macrolide-resistant Streptococcus pneumoniae 1635 harboring erm(A) gene after 50 passages following overnight incubation by […]; assay type: functional
In short: (§2)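 S. pneumoniae parental strains were passaged daily in subinhibitory drug concentrations in cation-adjusted Mueller-Hinton broth with 5% lysed horse blood. Each passage was seeded from the tube 1 to 2 dilutions below the MIC whose turbidity matched the growth control. MICs of resistant clones were measured by CLSI macrodilution. Parent and clone identity was confirmed by PFGE of SmaI-digested DNA.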

Streptococcus pneumoniae [28] = test: Antibacterial activity against macrolide-resistant Streptococcus pneumoniae 1076 harboring erm(B) and mef(A) gene after 14 passages following overnight incubation by agar dilution method; assay type: functional
Streptococcus pyogenes [29] = test: Antibacterial activity against macrolide-resistant Streptococcus pyogenes 2368 harboring erm(B) gene after 6 passages following overnight incubation by agar dilution method
Streptococcus pyogenes [30] = test: Antibacterial activity against macrolide-resistant Streptococcus pyogenes 2094 harboring erm(A) gene after 22 passages following overnight incubation by agar dilution method
Streptococcus pneumoniae [31] = test: Antibacterial activity against macrolide-susceptible Streptococcus pneumoniae 7127 harboring S20N mutation in L4 ribosomal protein and A105V mutation in L22 ribosomal protein after 38 passages following overnight incubation […]; assay type: functional; in short: as §2
[32] = Streptococcus pneumoniae, 1635, read-out: MIC

Structure (SMILES)	MIC (Streptococcus pneumoniae [1]) [µg/mL]	MIC50 (Streptococcus pyogenes [3]) [µg/mL]	MIC90 (Streptococcus pyogenes [3]) [µg/mL]	MIC (Streptococcus pneumoniae [4]) [µg/mL]	MIC50 (Streptococcus pyogenes [5]) [µg/mL]	MIC90 (Streptococcus pyogenes [5]) [µg/mL]	MIC (Streptococcus pyogenes [6]) [µg/mL]	MIC (Streptococcus pneumoniae [7]) [µg/mL]	MIC50 (Streptococcus pneumoniae [8]) [µg/mL]	MIC90 (Streptococcus pneumoniae [8]) [µg/mL]	MIC (Streptococcus pneumoniae [9]) [µg/mL]	MIC (Streptococcus pneumoniae [10]) [µg/mL]	MIC (Streptococcus pneumoniae [11]) [µg/mL]	MIC (Streptococcus pneumoniae [12]) [µg/mL]	MIC (Streptococcus pneumoniae [15]) [µg/mL]	MIC (Streptococcus pneumoniae [17]) [µg/mL]	MIC (Streptococcus pneumoniae [17]; [32]) [µg/mL]	MIC (Streptococcus pneumoniae [20]) [µg/mL]	further results
CCC[C@@H]1C[C@@H](C(=O)N[C@@H]([C@H]2O[C@H](SC)[C@H](O)[C@@H](O)[C@H]2O)[C@H](C)Cl)N(C)C1 [CLINDAMYCIN]	0.03 (≈ 0.0706 µM)	0.06 (≈ 0.141 µM)	0.125 (≈ 0.294 µM)	2 (≈ 4.71 µM)	0.125 (≈ 0.294 µM)	0.25 (≈ 0.588 µM)	> 64	0.125 (≈ 0.294 µM)	0.06 (≈ 0.141 µM)	> 64	64 (≈ 151 µM)	> 64	0.25 (≈ 0.588 µM)	8 (≈ 18.8 µM)	–	–	–	–	MIC (Streptococcus pyogenes [2]): > 64 µg/mL; MIC (Streptococcus pyogenes [13]): 0.5 µg/mL (≈ 1.18 µM)
CC[C@H]1OC(=O)[C@H](C)[C@@H](O[C@H]2C[C@@](C)(OC)[C@@H](O)[C@H](C)O2)[C@H](C)[C@@H](O[C@@H]2O[C@H](C)C[C@H](N(C)C)[C@H]2O)[C@](C)(O)C[C@@H](C)CN(C)[C@H](C)[C@@H](O)[C@]1(C)O [AZITHROMYCIN]	16 (≈ 21.4 µM)	8 (≈ 10.7 µM)	8 (≈ 10.7 µM)	–	16 (≈ 21.4 µM)	> 64	> 64	2 (≈ 2.67 µM)	> 64	> 64	> 64	> 64	0.03 (≈ 0.0401 µM)	> 64	–	–	–	–	MIC (Streptococcus pyogenes [14]): 32 µg/mL (≈ 42.7 µM)
CC[C@H]1OC(=O)[C@@](C)(F)C(=O)[C@H](C)[C@@H](O[C@@H]2O[C@H](C)C[C@H](N(C)C)[C@H]2O)[C@](C)(OC)C[C@@H](C)C(=O)[C@H](C)[C@H]2N(CCCCn3cc(-c4cccc(N)c4)nn3)C(=O)O[C@]12C [SOLITHROMYCIN]	–	–	–	–	0.03 (≈ 0.0355 µM)	0.125 (≈ 0.148 µM)	0.03 (≈ 0.0355 µM)	0.008 (≈ 0.00947 µM)	0.03 (≈ 0.0355 µM)	0.25 (≈ 0.296 µM)	1 (≈ 1.18 µM)	–	0.004 (≈ 0.00473 µM)	0.06 (≈ 0.071 µM)	0.5 (≈ 0.592 µM)	0.004 (≈ 0.00473 µM)	0.004 (≈ 0.00473 µM)	0.06 (≈ 0.071 µM)	half-life [16]: 5 h; MIC (Streptococcus pneumoniae [18]): 0.06 µg/mL (≈ 0.071 µM); MIC (Streptococcus pneumoniae [19]): 32 µg/mL (≈ 37.9 µM); MIC (Streptococcus pyogenes [21]): 0.25 µg/mL (≈ 0.296 µM); Tmax [22]: 4 h
CC[C@H]1OC(=O)[C@H](C)[C@@H](O[C@H]2C[C@@](C)(OC)[C@@H](O)[C@H](C)O2)[C@H](C)[C@@H](O[C@@H]2O[C@H](C)C[C@H](N(C)C)[C@H]2O)[C@](C)(OC)C[C@@H](C)C(=O)[C@H](C)[C@@H](O)[C@]1(C)O [CLARITHROMYCIN]	–	4 (≈ 5.35 µM)	8 (≈ 10.7 µM)	–	2 (≈ 2.67 µM)	> 64	8 (≈ 10.7 µM)	0.25 (≈ 0.334 µM)	16 (≈ 21.4 µM)	> 64	> 64	–	0.016 (≈ 0.0214 µM)	> 64	–	–	–	–	MIC (Streptococcus pneumoniae [23]): 16 µg/mL (≈ 21.4 µM); MIC (Streptococcus pneumoniae [24]): 0.008 µg/mL (≈ 0.0107 µM); MIC (Streptococcus pneumoniae [25]): > 64 µg/mL; MIC (Streptococcus pyogenes [26]): > 64 µg/mL
CC[C@H]1OC(=O)[C@H](C)C(=O)[C@H](C)[C@@H](O[C@@H]2O[C@H](C)C[C@H](N(C)C)[C@H]2O)[C@](C)(OC)C[C@@H](C)C(=O)[C@H](C)[C@H]2N(CCCCn3cnc(-c4cccnc4)c3)C(=O)O[C@]12C [TELITHROMYCIN]	–	0.5 (≈ 0.616 µM)	1 (≈ 1.23 µM)	0.03 (≈ 0.0369 µM)	0.06 (≈ 0.0739 µM)	0.125 (≈ 0.154 µM)	0.125 (≈ 0.154 µM)	0.03 (≈ 0.0369 µM)	0.125 (≈ 0.154 µM)	0.5 (≈ 0.616 µM)	0.5 (≈ 0.616 µM)	–	0.008 (≈ 0.00985 µM)	0.06 (≈ 0.0739 µM)	2 (≈ 2.46 µM)	0.008 (≈ 0.00985 µM)	0.004 (≈ 0.00493 µM)	32 (≈ 39.4 µM)	MIC (Streptococcus pneumoniae [27]): 0.008 µg/mL (≈ 0.00985 µM); MIC (Streptococcus pneumoniae [28]): > 64 µg/mL; MIC (Streptococcus pyogenes [29]): > 64 µg/mL; MIC (Streptococcus pyogenes [30]): 0.25 µg/mL (≈ 0.308 µM); MIC (Streptococcus pneumoniae [31]): 0.06 µg/mL (≈ 0.0739 µM)
